Measurements published in ChEMBL document CHEMBL5380787, “Optimized M24B Aminopeptidase Inhibitors for CARD8 Inflammasome Activation” (J Med Chem, 2023).
Activity calls are given as the source filed them. No cut-off for these calls is given here.

Legend:
OCI-AML2 = test: Induction of cell death in human OCI-AML2 cells assessed as increase in PI uptake at 6.25 uM incubated for 6 hrs by PI staining based fluorescence analysis; format: functional
Procedure, shortened: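 PI flux assay. 2 × 10^4 MV4;11 (WT, CARD8−/− or CASP1−/−) or OCI-AML2 cells in RPMI were given compound at 6.25 μM plus PI at 10 μM final. Fluorescence (Ex/Em 535/617 nm) was read every 5 min at 37 °C for 6 h, baseline-corrected to DMSO and normalized to the maximum response. n = 3.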

[1] = Drug metabolism of the compound in human MV4-11 cells assessed as de-esterified metabolite formation by LC-MS analysis; format: ADME, cell-based
MV4-11 [2] = test: Cytotoxicity against human MV4-11 cells assessed as reduction in cell viability at 0.015 to 100 uM incubated for 24 hrs by celltiter-glo assay; format: functional; conditions: dose 0.015-100 µM
Procedure, shortened: (§1)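 MV4;11 cells (WT or CASP1−/−), grown in RPMI 1640 with 10% FBS at 37 °C, 5% CO2, plated 2000 cells/well, dosed by pintool across 100 μM to 15.2 nM in three-fold steps for 24 h. Viability by CellTiter-Glo luminescence after 2 min shaking and 10 min at 25 °C. IC50 as mean ± SEM of three biological replicates.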

MV4-11 [3] = test: Cytotoxicity against CASP1 knockout human MV4-11 cells assessed as reduction in cell viability at 0.015 to 100 uM incubated for 24 hrs by celltiter-glo assay; format: functional; conditions: dose 0.015-100 µM; procedure, shortened: as §1
[4] = Stability of the compound in human MV4-11 cells assessed as de-esterification by measuring parent compound remaining measured after 24 hrs by LC-MS analysis; format: ADME, cell-based; conditions: read-out: Stability
Procedure, shortened: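 Compound was incubated in conditioned medium from MV4;11 cells for 24 h at 37 °C, and LC/MS then measured intact ester remaining and the de-esterified free acid. n = 3, mean ± SEM.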

Row | Compound | Activity (OCI-AML2) | Drug metabolism [1] | Activity (MV4-11 [2]) [%] | Activity (MV4-11 [3]) [%] | remaining at 24 h [4] [%]
1 | COC(=O)[C@H](CC(C)C)NC(=O)[C@@H]1CCCN1C(=O)[C@@H](O)[C@H](N)CC(C)C | Active | Metabolite_Detected | – | – | –
2 | COC(=O)[C@@H]1CCCN1C(=O)[C@@H](O)[C@H](N)CC(C)C | – | – | 28 | 95 | 50
